# Compound activity deposited in PubChem by several laboratories.
# 697 NFkB inh = inhibitors of PMA/ionomycin-induced NF-kB reporter, 697 cells, primary screen, B-cell NF-kB inhibitor project, cell-based, luminescence, uHTS; 697 B-cell NF-kB luciferase reporter, 16 h; 0.33% of 330,000 active; inhibition, % at 4 µM; in the data active = inhibition above about 35%
# UPR XBP1 act = activators of adaptive XBP1 UPR arm, primary screen, cell-based, CHO-XBP1 luciferase reporter, luminescence, uHTS; 0.33% of 330,000 active; IRE1-XBP1 UPR activation; percent of tunicamycin response, DMSO as zero; activation, % at 20 µM;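 active = versus positive control, 20 µM dose yields 30% or more activation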
#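 Material: CHO-XBP1 cells stably carrying IRE1-XBP1-driven luciferase reporter | Medium: F12 with 10% serum | Compound dosing: 20 µM single concentration, DMSO 1% | Incubation: Overnight seeding at 37 °C, 6 h compound treatment at 37 °C | Detection: Steady-Glo luminescence read | Read-out basis: % activation of reporter signal versus tunicamycin and DMSO controls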
# Jurkat NFkB inh = inhibitors of induced NF-kB luciferase reporter, primary screen, TCR NF-kB activation inhibitor project, cell-based, luminescence, uHTS; Jurkat, PMA/ionomycin-induced NF-kB luciferase reporter; 0.53% of 330,000 active; inhibition, % at 4 µM; in the data active = inhibition above about 50%
# Gli-Sufu antag = Gli-Sufu pathway antagonists, primary screen, luciferase luminescence, Sufu-KO-LIGHT cells, uHTS; Sufu-KO-LIGHT fibroblasts, Gli luciferase reporter luminescence; inhibition, % at 5 µM; 0.74% of 340,000 active; AID 588413, 2011;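 active = inhibition above about 55%, limit read from the data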
# CHOP inhibitor = inhibitors of CHOP promoter induction, primary screen, cell-based, unfolded protein response, luciferase reporter | 3.8% of 220,000 active | inhibition, % at 10 µM | AID 2732, 2010 | CHO-K1 CHOP-promoter luciferase, tunicamycin-induced, 15-18 h;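 active = compounds that reduced the stress-induced luciferase reporter signal by more than about 70% of percent inhibition, limit read from the data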
# UPR CHOP act = activators of apoptotic CHOP UPR arm, primary screen, cell-based, CHO-CHOP luciferase reporter, luminescence, uHTS | activation, % at 10 µM | 0.34% of 330,000 active | UPR activation; percent of tunicamycin response over DMSO baseline | AID 449763, 2010;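 active = at 10 µM dose, activation of 40% or more, normalized to positive control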
#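 Test system: CHO-CHOP cells, stable luciferase reporter of PERK-eIF2a-CHOP signalling | Quantity: 500 CHO-CHOP cells per well | Buffer or medium: F12 plus 10% serum | Compound dosing: 10 µM single point, 0.5% DMSO | Schedule: 6 h compound treatment, 37 °C | Signal: Luciferase luminescence | Control set: Tunicamycin high control, DMSO low control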
# Hits are given with their value; - = inactive; . = no result given; ! = not active in a repeat. An excerpt weighted towards active compounds, which were near 3.9% of everything screened.
SMILES,697 NFkB inh,UPR XBP1 act,Jurkat NFkB inh,Gli-Sufu antag,CHOP inhibitor,UPR CHOP act
O=C(O)CSCCn1cccn1,-,-,-,-,-,-
CSc1cccc(CN2CCCC(CO)(Cc3cccc(Cl)c3)C2)c1 (centres undefined),-,-,-,-,95,-
Cc1ccccc1OCC(=O)N/N=C/c1cn(Cc2ccccc2)c2ccccc12,-,-,-,-,73.4,-
O=c1c2ccc(Cl)cc2nc(-c2cccc(C(F)(F)F)c2)n1O,-,-,-,-,74,-
OC(CNCCC(c1ccccc1)c1ccccc1)COc1ccccc1 (centres undefined),-,-,-,-,74,-
Nc1ccccc1Nc1cc(-c2cccc(Cl)c2)nn1-c1ccccc1,-,-,-,-,86,-
Cc1nn(Cc2ccccc2)c(C)c1/C=N/NC(=O)CNc1cccc(C(F)(F)F)c1,-,-,-,-,70,-
COC(=O)N/N=C/c1cn(Cc2ccc(Cl)cc2Cl)c2ccccc12,-,-,-,-,80.5,-
S=C(Nc1ccc(Nc2ccccc2)cc1)Nc1ccccn1,-,-,-,-,-,-
Cc1nc(-c2c(C(F)(F)F)noc2-c2ccc(O)cc2O)cs1,-,-,-,-,-,-
N#Cc1nc(COc2ccccc2F)oc1NCCc1ccccc1,-,-,-,-,80,-
CCC(=O)c1ccc(OCC(O)CN2CCN(C(c3ccccc3)c3ccccc3)CC2)cc1 (centres undefined),-,-,-,-,86,-
Cc1ccc(NC(=O)CCC(=O)c2ccc(F)cc2)cc1Cl,-,-,-,-,79,-
O=C(c1cc(C(=O)NCCc2ccccc2)c(=O)n(CCc2ccccc2)c1)c1cc(Cl)ccc1O,-,-,-,-,82,-
CCCNC(=O)c1c(N)n(-c2cccc(OC)c2)c2nc3ccccc3nc12,-,-,-,-,89,-
Cc1ccc(C(=O)c2no[n+]([O-])c2C(=O)c2ccc(C)cc2)cc1,-,-,-,-,82,-
CCOc1cc(/C=N\NC(=O)c2ccc(NC(=O)C(C)(C)C)cc2)ccc1OC(=O)c1ccc(C)cc1,-,-,-,-,83,-
CS(=O)(=O)c1ccc(Cl)c(NC(=O)CNC(=O)c2ccc3c(c2)OCO3)c1,-,-,-,-,.,-
CCCN(CC(=O)Nc1ccccc1C)C(=O)c1cccc(-n2cnnn2)c1,-,-,-,-,.,-
Cc1ccc(S(=O)(=O)N(C)Cc2nc(-c3ccc(Br)cc3)no2)cc1,-,-,-,-,82.7,-
COc1ccc(CCN(C(=O)C(F)(F)F)C(C(=O)NC2CCCCC2)c2ccc(C)s2)cc1 (centres undefined),-,-,-,-,87,-
CCOC(=O)c1c(C)[nH]c(C(=O)OCCOc2ccc(Cl)cc2)c1C,-,-,-,-,72,-
CCCCCCNS(=O)(=O)c1ccc(Cl)s1,-,-,-,-,87.3,-
O=S(=O)(c1ccccc1)N1CCN=C1SCc1ccc(Cl)c(Cl)c1,-,-,-,-,72,-
Cc1c(Cl)cccc1NC(=O)CN(C1CCCCC1)S(C)(=O)=O,-,-,-,-,.,-
SMILES,697 NFkB inh,UPR XBP1 act,Jurkat NFkB inh,Gli-Sufu antag,CHOP inhibitor,UPR CHOP act
O=C(Nn1c(Cc2ccccc2)nc2ccccc2c1=O)c1c(O)c2cccc3c2n(c1=O)CCC3,-,-,-,-,-,-
O=C(O)c1ccccc1-c1ncc(-c2ccccc2)o1,-,-,-,-,.,-
NC[C@H](Cc1ccccc1)NCCCCC1CCCCC1,-,-,-,-,.,-
CCOC(=O)C1CCCN(CC(=O)Nc2nc(-c3ccccc3)cs2)C1 (centres undefined),-,-,-,-,.,-
O=C(NCc1cc(C(F)(F)F)ccc1Cl)c1cccc2c1C(=O)c1ccc(Cl)cc1S2(=O)=O,-,-,-,.,.,-
Oc1cccc(/C=N/Nc2cc(N3CCCC3)nc(N3CCCC3)n2)c1,-,-,-,-,79,-
COC(=O)c1c(NC(=O)c2nn(C)cc2Cl)sc2c1CCCC2,-,-,-,-,74,-
COc1ccc(/C=C2\SC(=S)N(CCC(=O)NCCCn3ccnc3)C2=O)cc1,-,-,-,-,.,-
Cc1ccc(-n2ccc(=O)c(C(=O)Nc3ccc(S(=O)(=O)Nc4nccs4)cc3)n2)cc1,-,-,-,-,.,-
Cn1c(=O)c(=O)n(C)c2cc(S(=O)(=O)N3CCC(Cc4ccccc4)CC3)ccc21,-,-,-,-,-,-
O=C(CSc1nc(C2CC2)nc2ccccc12)N1CCc2ccccc2C1,-,-,-,.,74,-
O=C(c1ccccc1)c1coc2ccc(O)c(Cl)c12,-,-,-,-,-,-
Cc1ccsc1-c1nc(CSCC(=O)NCc2ccc3c(c2)OCO3)c(C)o1,-,-,-,-,81,-
O=C1CC[C@H](OCc2ccccc2)CCN1[C@H](CSc1ccccc1)Cc1ccccc1,-,-,-,-,.,-
COC(=O)c1cc(NC(=O)c2c(Cl)nc3sccn23)cc(C(=O)OC)c1,-,-,-,-,76,-
CCn1c(CSc2nc3ccccc3s2)nnc1SCC(=O)c1ccc(Cl)cc1,-,-,-,-,-,-
O=[N+]([O-])c1cccc(C2NCC(c3ccccc3Cl)c3c2[nH]c2ccccc32)c1 (centres undefined),-,-,-,-,84.8,-
Cc1nc(SCC(C)C)[nH]c(=O)c1Cc1ccccc1,-,-,-,-,83,-
Cc1ccc(S(=O)(=O)Nc2ccc(O)c3ncccc23)cc1,-,-,-,-,73,-
O=C(Nc1ccc(S(=O)(=O)N2CCCCC2)cc1)c1ccncc1,-,-,-,-,-,-
CCOc1cccc2cc(C(=O)N3CC(C)OC(C)C3)c(=O)oc12 (centres undefined),-,-,-,-,.,-
CCOC(=O)c1c(C)[nH]c(C(=O)COC(=O)C(C)Oc2ccc(Cl)cc2Cl)c1C (centres undefined),-,-,-,-,75,-
CC(=NNC(=S)N1CCC1)c1ccccn1,.,.,.,89,.,.
O=C(O)Cn1nnc(COc2ccccc2)n1,-,-,-,-,.,-
O=C(Nc1ccccc1Oc1ccccc1)c1cccs1,-,-,-,-,.,-
Cc1ccc(NS(=O)(=O)c2ccc(C)c(C(=O)Nc3ccc(S(=O)(=O)Nc4onc(C)c4C)cc3)c2)cc1,.,.,.,-,.,.
